Calls of active or inactive are those of the source. The rule behind the calls is not given here.
B1: Proton-coupled folate transporter (Homo sapiens), Q96NT5 (protein)
chain: MEGSASPPEKPRARPAAAVLCRGPVEPLVFLANFALVLQGPLTTQYLWHRFSADLGYNGTRQRGGCSNRSADPTMQEVETLTSHWTLYMNVGGFLVGLFSSTLLGAWSDSVGRRPLLVLASLGLLLQALVSVFVVQLQLHVGYFVLGRILCALLGDFGGLLAASFASVADVSSSRSRTFRMALLEASIGVAGMLASLLGGHWLRAQGYANPFWLALALLIAMTLYAAFCFGETLKEPKSTRLFTFRHHRSIVQLYVAPAPEKSRKHLALYSLAIFVVITVHFGAQDILTLYELSTPLCWDSKLIGYGSAAQHLPYLTSLLALKLLQYCLADAWVAEIGLAFNILGMVVFAFATITPLMFTGYGLLFLSLVITPVIRAKLSKLVRETEQGALFSAVACVNSLAMLTASGIFNSLYPATLNFMKGFPFLLGAGLLLIPAVLIGMLEKADPHLEFQQFPQSP

Columns and labels:
SK-OV-3 [1] = test: Antitumor activity against human SKOV3 cells expressing RFC/PCFT/FRalpha xenografted in folate-deficient diet fed NCR SCID mouse assessed as delay in tumor growth at 28 mg/kg, iv administered every 4 days on day 3, 7, 11 measured twice per week; type: functional, organism-based
Outline: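 Female NCR SCID mice, 10 weeks old, given bilateral subcutaneous SKOV3 tumor fragments and randomized at 5 mice/group. Fed ad libitum a folate-deficient diet or a standard folate-replete diet. Dosed intravenously at 0.2 mL/injection on a Q4dx3 schedule (days 3, 7, 11). […] Tumors measured twice weekly; mice weighed daily.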

Mus musculus [2] = test: Toxicity in folate-deficient diet fed NCR SCID mouse xenografted with human SKOV3 cells expressing RFC/PCFT/FRalpha assessed as body weight loss at 28 mg/kg, iv administered every 4 days on day 3, 7, 11 relative to control; type: organism-based, SK-OV-3; settings: in vivo, 96 h
Outline: (§1)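 Ten-week-old female NCR SCID mice, fed a folate-deficient or standard folate-replete diet, were implanted subcutaneously and bilaterally with SKOV3 tumour fragments. Randomised at 5 mice/group. Dosed intravenously, 0.2 mL per injection, in 5% ethanol/1% Tween-80/0.5% NaHCO3 in water at pH 6.5, on days 3, 7 and 11. Tumours measured twice weekly and mice weighed daily. T/C taken on day 21; growth delay and log cell kill also reported.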

SK-OV-3 [3] = test: Antitumor activity against human SKOV3 cells expressing RFC/PCFT/FRalpha xenografted in folate-replete diet fed NCR SCID mouse assessed as tumor growth inhibition at 28 mg/kg, iv administered every 4 days on day 3, 7, 11 measured on day 21 relative to control; type: functional; outline: as §1
Mus musculus [4] = test: Toxicity in folate-replete diet fed NCR SCID mouse xenografted with human SKOV3 cells expressing RFC/PCFT/FRalpha assessed as body weight loss at 28 mg/kg, iv administered every 4 days on day 3, 7, 11; type: organism-based, SK-OV-3; settings: in vivo, 96 h
KB [5] = test: Antiproliferative activity against human KB cells expressing FRalpha/PCFT/RFC assessed as cell growth inhibition after 96 hrs by CellTiter-Blue assay in presence of 200 nM folic acid; type: functional, cell-based
IGROV-1 = test: Antiproliferative activity against human IGROV1 cells after 96 hrs by CellTiter-Blue assay; type: functional, cell-based; settings: IGROV-1, 96 h
Outline: (§2)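 IGROV1 and SKOV3 cells plated at ~2500–5000 cells/well in folate-free RPMI 1640 with 10% dialyzed FBS, antibiotics and 2 nM LCV, over a range of drug concentrations, ±200 nM folic acid in parallel. Incubated up to 96 h. Viability read by Cell Titer Blue fluorescence (ex 560/em 590 nm).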

SK-OV-3 [6] = test: Antiproliferative activity against human SKOV3 cells after 96 hrs by CellTiter-Blue assay; type: functional, cell-based; settings: SK-OV-3, 96 h; outline: as §2
SK-OV-3 [7] = test: Antiproliferative activity against human SKOV3 cells after 96 hrs by CellTiter-Blue assay in presence of 200 nM folic acid; type: functional, cell-based; settings: SK-OV-3, 96 h; outline: as §2
[8] = molecular target: Folate receptor alpha (Homo sapiens) (UniProt P15328); test: Displacement of [3H]-folic acid from human FRalpha expressed in Chinese hamster RT16 cells after 15 mins relative to folic acid; type: cell-based
Outline: (§3)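 Competitive binding to surface folate receptor on RT16 (FRα) or D4 (FRβ) CHO cells. Cells were acid-washed (pH 3.5) to strip bound folate, then incubated in HEPES-buffered saline pH 7.4 with 50 nM [3H]folic acid plus unlabeled ligand (0–1000 nM) for 15 min at 0 °C. Bound label was normalised to protein. Affinity is the inverse molar ratio for 50% displacement, with folic acid set to 1. Mean of 4–10 experiments ±SE.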

[9] = molecular target: Folate receptor beta (Homo sapiens) (UniProt P14207); test: Displacement of [3H]-folic acid from human FRbeta expressed in Chinese hamster D4 cells after 15 mins relative to folic acid; type: cell-based; outline: as §3
[10] = molecular target: T1, Trifunctional purine biosynthetic protein adenosine-3 (Homo sapiens) (UniProt P22102); test: Inhibition of GARFTase in human KB cells expressing FRalpha/PCFT/RFC assessed as cell growth inhibition after 96 hrs by CellTiter-Blue assay in presence of adenosine; type: cell-based
T1 sequence (whole entry): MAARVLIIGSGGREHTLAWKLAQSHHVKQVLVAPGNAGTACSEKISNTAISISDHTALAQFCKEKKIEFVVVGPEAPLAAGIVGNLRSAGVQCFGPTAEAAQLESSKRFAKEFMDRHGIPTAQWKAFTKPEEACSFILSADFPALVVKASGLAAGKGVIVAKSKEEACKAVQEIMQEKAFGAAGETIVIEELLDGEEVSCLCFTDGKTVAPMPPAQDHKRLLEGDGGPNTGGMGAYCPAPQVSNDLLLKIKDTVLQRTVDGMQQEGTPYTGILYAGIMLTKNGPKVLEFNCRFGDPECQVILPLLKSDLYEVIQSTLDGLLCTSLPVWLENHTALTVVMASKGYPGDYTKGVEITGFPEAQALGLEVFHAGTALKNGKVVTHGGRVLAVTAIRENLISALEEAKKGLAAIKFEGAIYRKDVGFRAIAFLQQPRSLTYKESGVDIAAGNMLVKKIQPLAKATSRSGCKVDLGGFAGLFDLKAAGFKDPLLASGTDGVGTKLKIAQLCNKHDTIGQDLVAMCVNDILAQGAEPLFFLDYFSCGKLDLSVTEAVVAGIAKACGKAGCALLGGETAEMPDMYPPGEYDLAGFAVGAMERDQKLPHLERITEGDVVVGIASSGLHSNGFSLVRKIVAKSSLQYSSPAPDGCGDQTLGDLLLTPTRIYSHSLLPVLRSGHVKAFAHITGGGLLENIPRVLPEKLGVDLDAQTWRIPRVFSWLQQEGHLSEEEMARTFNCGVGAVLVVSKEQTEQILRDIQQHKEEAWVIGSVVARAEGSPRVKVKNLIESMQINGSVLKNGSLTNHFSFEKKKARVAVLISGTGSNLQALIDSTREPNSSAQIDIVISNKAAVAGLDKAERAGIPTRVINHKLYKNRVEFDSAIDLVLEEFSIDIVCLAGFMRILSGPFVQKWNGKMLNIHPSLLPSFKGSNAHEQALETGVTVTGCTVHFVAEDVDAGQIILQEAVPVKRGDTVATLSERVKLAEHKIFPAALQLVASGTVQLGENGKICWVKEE

[11] = molecular target: T1, Trifunctional purine biosynthetic protein adenosine-3 (Homo sapiens); test: Inhibition of GARFTase in human KB cells expressing FRalpha/PCFT/RFC assessed as cell growth inhibition after 96 hrs by CellTiter-Blue assay in presence of AICA; type: cell-based
[12] = Binding affinity to human RFC expressed in Chinese hamster PC43-10 cells assessed as cell growth inhibition after 96 hrs by CellTiter-Blue assay
R2 [13] = test: Cytotoxicity against PCFT-null Chinese hamster R2 cells assessed as cell growth inhibition after 96 hrs by CellTiter-Blue assay; type: cell-based, Cricetulus griseus; settings: R2, 96 h
R2 [14] = test: Cytotoxicity against Chinese hamster R2 cells transfected with empty PCDNA3 assessed as cell growth inhibition after 96 hrs by CellTiter-Blue assay; type: cell-based, Cricetulus griseus
[15] = molecular target: T2, Proton-coupled folate transporter (Homo sapiens) (UniProt Q96NT5); test: Binding affinity to human PCFT expressed in Chinese hamster R2/PCFT4 cells assessed as cell growth inhibition after 96 hrs by CellTiter-Blue assay in presence of 200 nM folic acid; type: cell-based
T2 sequence (whole entry): B1 chain
Outline: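 Human-PCFT-transfected R2 CHO cells, precultured with G418, were plated at ~2500–5000 cells/well across a range of drug concentrations. Medium was folate-free RPMI 1640 (pH 7.2) with 25 nM LCV and 10% dialyzed FBS. Parallel wells received 200 nM folic acid. Incubated up to 96 h, then read with CellTiter Blue fluorescence (ex 560/em 590 nm).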

KB [16] = test: Antiproliferative activity against human KB cells expressing FRalpha/PCFT/RFC assessed as cell growth inhibition after 96 hrs by CellTiter-Blue assay; type: functional, cell-based
[17] = molecular target: T1, Trifunctional purine biosynthetic protein adenosine-3 (Homo sapiens); test: Inhibition of GARFTase in human KB cells expressing FRalpha/PCFT/RFC assessed as cell growth inhibition after 96 hrs by CellTiter-Blue assay in presence of thymidine; type: cell-based
[18] = molecular target: T3, Trifunctional purine biosynthetic protein adenosine-3 (Homo sapiens, UniProt P22102); test: Inhibition of GARFTase in human KB cells expressing FRalpha/PCFT/RFC assessed as incorporation of [14C(U)]-glycine into [14C]-formyl GAR preincubated for 1 hr followed by azaserine, L-glutamine, 14C(U)]-glycine addition measured after 16 hrs; type: cell-based
T3 sequence (P22102 whole entry): T1 sequence (whole entry)
Outline: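 In situ assay in KB cells. Cells were exposed to a range of drug concentrations with [14C]glycine for 16 h under proliferation-assay conditions, with azaserine present. Radiolabelled metabolites were extracted and separated on anion exchange columns, and [14C]formyl GAR quantified. Mean ±SE of three experiments.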

[19] = molecular target: T3, Trifunctional purine biosynthetic protein adenosine-3; test: Inhibition of human recombinant His-tagged GARFTase assessed as formation of 5,8-dideazafolate from 10-formyl-5,80-dideazafolic acid measured every 15 secs over 20 mins by spectrophotometric analysis
R2 [20] = test: Cellular uptake in PCFT-null Chinese hamster R2 cells at 0.5 uM at 37 degC at pH 5.5 measured over 2 mins; type: ADME, cell-based, Cricetulus griseus; settings: r2, pH 5.5, 2 min
Outline: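 R2/PCFT4 or PCFT-null R2 CHO cells were grown in suspension from spinner flasks. Uptake of 0.5 μM [3H]drug measured over 2 min at 37 °C in MES-buffered saline pH 5.5, with or without 10 μM unlabeled competitor. Uptake was quenched with ice-cold DPBS and cells solubilised in NaOH. Results are pmol/mg protein, mean ±SEM of three experiments.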

[21] = molecular target: T2, Proton-coupled folate transporter (Homo sapiens); test: (§4) Binding affinity to human PCFT expressed in Chinese hamster R2/PCFT4 cells assessed as intracellular drug transport rate at 37 degC at pH 5.5 measured over 2 mins by Lineweaver-Burk plot analysis; type: cell-based
Outline: (§5)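 R2/PCFT4 CHO cells were grown as monolayers, transferred to spinner flasks, and used as suspensions (5–10 × 10⁷ cells). Uptake was quenched with ice-cold DPBS and cells were NaOH-solubilized. Results are pmol/mg protein; Kt and Vmax come from Lineweaver–Burke plots.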

[22] = molecular target: T2, Proton-coupled folate transporter (Homo sapiens); test: (§6) Binding affinity to human PCFT expressed in Chinese hamster R2/PCFT4 cells assessed as intracellular drug transport rate at 37 degC at pH 6.8 measured over 2 mins by Lineweaver-Burk plot analysis; type: cell-based; outline: as §5
[23] = substrate: Nc1nc2[nH]c(CCCc3cc(C(=O)N[C@@H](CCC(=O)O)C(=O)O)cs3)cc2c(=O)[nH]1; test: as §4; type: cell-based; outline: as §5
[24] = substrate: Nc1nc2[nH]cc(CCc3ccc(C(=O)N[C@@H](CCC(=O)O)C(=O)O)cc3)c2c(=O)[nH]1; test: as §4; type: cell-based; outline: as §5
[25] = substrate: Nc1nc2[nH]c(CCCc3cc(C(=O)N[C@@H](CCC(=O)O)C(=O)O)cs3)cc2c(=O)[nH]1; test: as §6; type: cell-based; outline: as §5
[26] = substrate: Nc1nc2[nH]cc(CCc3ccc(C(=O)N[C@@H](CCC(=O)O)C(=O)O)cc3)c2c(=O)[nH]1; test: as §6; type: cell-based; outline: as §5

Chain of Folate receptor alpha (Homo sapiens) (P15328 25-234 limits assumed): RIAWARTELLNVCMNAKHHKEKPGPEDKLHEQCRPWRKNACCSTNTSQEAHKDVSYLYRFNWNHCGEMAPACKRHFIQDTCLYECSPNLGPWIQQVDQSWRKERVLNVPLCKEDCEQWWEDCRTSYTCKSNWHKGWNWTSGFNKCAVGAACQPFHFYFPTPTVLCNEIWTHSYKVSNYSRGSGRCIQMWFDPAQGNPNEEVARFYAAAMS
Chain of Folate receptor beta (Homo sapiens) (P14207 17-230 limits assumed): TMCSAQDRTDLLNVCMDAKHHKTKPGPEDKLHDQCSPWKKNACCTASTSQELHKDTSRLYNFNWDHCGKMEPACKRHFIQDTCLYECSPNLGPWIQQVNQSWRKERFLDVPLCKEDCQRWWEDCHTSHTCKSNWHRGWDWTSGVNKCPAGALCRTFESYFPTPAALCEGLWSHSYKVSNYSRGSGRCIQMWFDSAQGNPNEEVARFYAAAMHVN

Row | Molecule | IC50 (KB [5]) | Activity [8] | Activity [9] | inhibition [10] | inhibition [11] | IC50 (R2 [13]) | IC50 (R2 [14]) | IC50 (KB [16]) | IC50 [18] | Ki [19] | other results
1 | Nc1nc2[nH]c(CCCc3ccc(C(=O)N[C@@H](CCC(=O)O)C(=O)O)s3)cc2c(=O)[nH]1 | 101 nM | 70% | 50% | inactive | inactive | – | – | – | – | – | Activity (SK-OV-3 [1]): Active; Activity (Mus musculus [2]): 7.9%; T/C (SK-OV-3 [3]): 79%; Activity (Mus musculus [4]): Non-toxic; IC50 (IGROV-1): 0.73 nM; IC50 (SK-OV-3 [6]): 2.2 nM; IC50 (SK-OV-3 [7]): 47 nM; IC50 [12]: 101 nM
2 | Nc1nc2[nH]c(CCCc3csc(C(=O)N[C@@H](CCC(=O)O)C(=O)O)c3)cc2c(=O)[nH]1 | 337 nM | 60% | 35% | inactive | inactive | 355 nM | > 1000 nM | 0.17 nM | 2.4 nM | 13 nM | Activity [15]: Active; inhibition [17]: Active
3 | Nc1nc(N)c2c(CCCc3cc(C(=O)N[C@@H](CCC(=O)O)C(=O)O)cs3)coc2n1 | > 1000 nM | – | – | inactive | inactive | > 1000 nM | > 1000 nM | 70.3 nM | 101 nM | 6500 nM | –
4 | Nc1nc(N)c2c(CCCc3csc(C(=O)N[C@@H](CCC(=O)O)C(=O)O)c3)coc2n1 | – | – | – | inactive | inactive | – | – | – | 82 nM | 5500 nM | –
5 | Nc1nc2[nH]cc(CCc3ccc(C(=O)N[C@@H](CCC(=O)O)C(=O)O)cc3)c2c(=O)[nH]1 [PEMETREXED] | – | – | – | – | – | – | – | – | – | – | Drug uptake (R2 [20]): Not Active; K [21]: 0.044 µM; K [22]: 0.27 µM
6 | B1 | – | – | – | – | – | – | – | – | – | – | Vmax [23]: 24.6 pmol/mg/min; Vmax [24]: 13.4 pmol/mg/min; Vmax [25]: 3 pmol/mg/min; Vmax [26]: 9.2 pmol/mg/min
